Series [1] deals with T1, Antigen-presenting glycoprotein CD1d (Mus musculus) (UniProt P11609+P11610). Briefly: Binding affinity to CD1d in C57BL/6 mouse splenocytes assessed as iNKT-cell stimulating activity by measuring IFN-gamma/IL-4 ratio at 0.01 uM incubated for 48 hrs by ELISA. The format is cell-based. The conditions noted are these: in the assay text read “IFN-gamma/IL-4 ratio” for “IFN-gamma/IL-6 ratio”. Summed up:
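Splenocytes prepared and cultured as for the cytokine assay (1×10^5/well, RPMI 1640 with 10% FBS, 48 h, 37 °C). IFN-γ and IL-4 determined by ELISA at 0.01 µM glycolipid and expressed as the relative proportion (IFN-γ/IL-4 ratio).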
(In general: In an ELISA, binding on a coated surface is turned into a signal by an enzyme label.)

Series [2] relates to Splenocyte. The experiment in a line: Induction of cell proliferation in C57BL/6 mouse splenocytes at 1 uM incubated for 48 hrs by MTT assay. The format is functional, cell-based. The gist of the method: (§1)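 Female C57BL/6 splenocytes, strained and RBC-lysed, plated at 1×10^5/well in RPMI 1640 with 10% FBS and 1% penicillin-streptomycin, treated 48 h at 37 °C at 1, 0.1 and 0.01 µM. MTT (5 mg/mL) added for 4 h, formazan dissolved in DMSO, OD read at 570 nm. Viability given as % of medium-only control cells.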
In general terms: Tetrazolium dyes change colour on reduction, which living cells bring about.

The subject of series [3] is Splenocyte. The experiment in a line: Cytotoxicity against C57BL/6 mouse splenocytes assessed as reduction in cell viability at 0.01 to 1 uM incubated for 48 hrs by MTT assay. In kind it is cell-based. The gist of the method: as §1
The target of series [4] is T1, Antigen-presenting glycoprotein CD1d (Mus musculus). The experiment in a line: Binding affinity to CD1d in C57BL/6 mouse splenocytes assessed as iNKT cell stimulating activity by measuring induction of Th1-cytokine, IFN-gamma production incubated for 48 hrs by ELISA. The format is cell-based. The gist of the method: (§2)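 Spleens from female C57BL/6 mice passed through a 100 µM strainer, RBC-lysed (ammonium chloride/KHCO3/EDTA buffer, pH 7.2, 5 min, 4 °C), PBS-washed. Splenocytes at 1×10^5/well in RPMI 1640 with 10% FBS and 1% penicillin-streptomycin, exposed to glycolipid at three concentrations (0.01-1 µM) for 48 h at 37 °C. IFN-γ and IL-4 in supernatant measured by ELISA (pg/mL); α-GalCer positive control.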

Series [5] concerns Mus musculus. Briefly: Immunostimulatory activity in C57BL/6 mouse assessed as increase in IFN-gamma level in serum at 100 ug/kg, ip measured after 6 to 24 hrs by ELISA. In kind it is functional, organism-based. Summed up: (§3)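 Female C57BL/6 mice, 7-8 weeks, 25-28 g, SPF housing. Glycolipid 1 mg/mL DMSO stock diluted in PBS, given ip at 100 µg/kg. Serum taken at several time points after injection and IFN-γ and IL-4 measured by ELISA; 3 mice per group, each serum tested individually.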

Series [6] has as its system Splenocyte. The experiment in a line: Induction of cell proliferation in C57BL/6 mouse splenocytes incubated for 48 hrs by MTT assay. In kind it is functional, cell-based. Summed up:
as §1

The target in series [7] is T1, Antigen-presenting glycoprotein CD1d (Mus musculus). Briefly: Binding affinity to CD1d in C57BL/6 mouse splenocytes assessed as iNKT cell stimulating activity by measuring maximal induction of Th1-cytokine, IFN-gamma production at 1 uM incubated for 48 hrs by ELISA. The format is cell-based. Summed up:
as §2

Series [8] has the same target. The experiment in a line: Binding affinity to CD1d in C57BL/6 mouse splenocytes assessed as iNKT cell stimulating activity by measuring maximal induction of Th2-cytokine, IL-4 production at 1 uM incubated for 48 hrs by ELISA. The format is cell-based. The gist of the method: as §2
The test system of series [9] is Mus musculus. Briefly: Immunostimulatory activity in C57BL/6 mouse assessed as induction of Th1 cytokine-biased response by measuring IFN-gamma/IL-6 ratio at 100 ug/kg, ip measured after 24 hrs by ELISA. The format is functional. The settings on record: in the assay text read “IFN-gamma/IL-4 ratio” for “IFN-gamma/IL-6 ratio”. Summed up: (§4)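 Female C57BL/6 mice given glycolipid ip at 100 µg/kg (DMSO stock diluted in PBS). Serum IFN-γ and IL-4 measured by ELISA at several time points up to 24 h, 3 mice per group tested individually. Th1 bias expressed as IFN-γ/IL-4 ratio and as area-under-curve ratio of IFN-γ/IL-4 release.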

The target of series [10] is T1, Antigen-presenting glycoprotein CD1d (Mus musculus). The experiment in a line: Binding affinity to CD1d in C57BL/6 mouse splenocytes assessed as iNKT cell stimulating activity by measuring induction of Th2-cytokine, IL-4 production incubated for 48 hrs by ELISA. In kind it is cell-based. Summed up:
as §2

Series [11] deals with Mus musculus. Briefly: Immunostimulatory activity in C57BL/6 mouse assessed as IFN-gamma level in serum at 100 ug/kg, ip measured after 24 hrs by ELISA. In kind it is functional. The gist of the method: as §3
The test system of series [12] is Mus musculus. The experiment in a line: Immunostimulatory activity in C57BL/6 mouse assessed as increase in IL-4 level in serum at 100 ug/kg, ip measured after 3 hrs by ELISA. The format is functional, organism-based. Summed up: as §3
Series [13] has as its system Mus musculus. Briefly: Immunostimulatory activity in C57BL/6 mouse assessed as induction of Th1 cytokine-biased response by measuring AUC ratio of IFN-gamma/IL-4 cytokine release at 100 ug/kg, ip measured after 24 hrs by ELISA. The format is functional. Summed up:
as §4

In series [14] the test system is Mus musculus. The experiment in a line: Immunostimulatory activity in C57BL/6 mouse assessed as induction of Th1 cytokine-biased response by measuring IFN-gamma/IL-4 ratio at 100 ug/kg, ip measured after 24 hrs by ELISA.
In series [15] the test system is Mus musculus. The experiment in a line: Immunostimulatory activity in C57BL/6 mouse assessed as increase in IL-4 level in serum at 100 ug/kg, ip measured after 6 hrs by ELISA. The format is functional, organism-based. Summed up:
as §3

Calls of active or inactive are those of the source. The calls are words filed in the database; no cut-off is given here.

On to `CCCCCCCCCCCCCCCCCCCCCCCCCC(=O)N[C@@H](CO[C@H]1O[C@H](Cn2cc(C(=O)N[C@@H](CO)C(=O)OC)nn2)[C@H](O)[C@H](O)[C@H]1O)[C@H](O)[C@H](O)CCCCCCCCCCCCCC`, for which the Ratio amounted to 1.7 in [1] and 1.8 in the series on Mus musculus [9]. The result (with Splenocyte [2]; with Mus musculus [5]; in [7]; in [8]; with Mus musculus [12]) was Active. Further, the Activity entry in the series with Splenocyte [3] was “Non-Toxic”; in [4], “Dose-dependent effect”; in the series with Splenocyte [6] it was “Dose-dependent effect”; in series [10] it was “Dose-dependent effect”; with Mus musculus [11], 4755 pg/mL.
As for `CCCCCCCCCCCCCCCCCCCCCCCCCC(=O)N[C@@H](CO[C@H]1O[C@H](Cn2cc(C(=O)N[C@@H](Cc3ccccc3)C(=O)OC)nn2)[C@H](O)[C@H](O)[C@H]1O)[C@H](O)[C@H](O)CCCCCCCCCCCCCC`, the Ratio in series [1] amounted to 3.3. Also, the result (in the series with Splenocyte [2]; with Mus musculus [5]; in series [7]; in series [8]; in the series on Mus musculus [11]; in the series on Mus musculus [12]) was Active. In addition, the Activity entry in the series with Splenocyte [3] was “Non-Toxic”; in series [4], “Dose-dependent effect”; with Splenocyte [6], “Dose-dependent effect”; in series [10] it was “Dose-dependent effect”.
As for `CCCCCCCCCCCCCCCCCCCCCCCCCC(=O)N[C@@H](CO[C@H]1O[C@H](Cn2cc(C(=O)NCC(=O)OC)nn2)[C@H](O)[C@H](O)[C@H]1O)[C@H](O)[C@H](O)CCCCCCCCCCCCCC`, the Ratio in [1] was 2.1. Moreover, the outcome (in the series with Splenocyte [2]; in the series with Mus musculus [5]; in series [7]; in series [8]; in the series with Mus musculus [11]; in the series with Mus musculus [12]) was Active. Also, the Activity result is “Non-Toxic” in the series with Splenocyte [3], “Dose-dependent effect” in [4], “Dose-dependent effect” in the series with Splenocyte [6] and “Dose-dependent effect” in series [10].
As for `CCCCCCCCCCCCCCCCCCCCCCCCCC(=O)N[C@@H](CO[C@H]1O[C@H](CO)[C@H](O)[C@H](O)[C@H]1O)[C@H](O)[C@H](O)CCCCCCCCCCCCCC` [RGI-7000], the results for the Activity entry (in series [4]; in series [10]; in the series with Mus musculus [11]) were “Dose-dependent effect”, “Dose-dependent effect” and 2925 pg/mL, respectively. The outcome (in the series with Mus musculus [5]; in series [7]; in series [8]; in the series on Mus musculus [12]) was Active. Also, the Ratio in the series on Mus musculus [9] turned out to be 2.5; in the series on Mus musculus [13] it was 13.2.
Take `CCCCCCCCCCCCCCCCCCCCCCCCCC(=O)N[C@@H](CO[C@H]1O[C@H](Cn2cc(C(=O)N[C@@H](CCCCN)C(=O)OC)nn2)[C@H](O)[C@H](O)[C@H]1O)[C@H](O)[C@H](O)CCCCCCCCCCCCCC`: the figures for the Ratio (in [1]; in the series on Mus musculus [14]; in the series with Mus musculus [13]) were 4.9, 5.6 and 23.6, respectively. The outcome (with Splenocyte [2]; in [7]; in series [8]; in the series with Mus musculus [15]) was Active. The Activity result was “Non-Toxic” in the series on Splenocyte [3]; “Dose-dependent effect” in [4]; “Dose-dependent effect” in the series with Splenocyte [6]; “Dose-dependent effect” in series [10]; 3886 pg/mL in the series with Mus musculus [11].
